Measured values collected from several papers.
Protocols differ between the studies behind these lines.
Target: Calcium/calmodulin-dependent protein kinase type II subunit gamma (CAMK2G, Homo sapiens, UniProt Q13555)

Compound | observed | mode | technique | concentration | measurement | value
CC(C)(O)[C@H]1CC[C@H](Nc2ccc3ncc(-c4cccc(C(F)(F)F)c4)n3n2)CC1 | enzyme activity | inhibitor | – | 1 µM | remaining activity | 95.1%
COc1cc(Cl)c(C(=O)N[C@@H](CN[C@H]2CC[C@@H](N)CC2)Cc2ccc(C#N)cc2)cc1-c1ccc(CN[C@H](C)c2ccc(C)cc2)o1 | enzyme activity | inhibitor | – | 1 µM | remaining activity | 87%
CN1CC(Oc2cnc(C#N)cc2-c2ccn3nc(NC(=O)C4CC4)cc3c2)C1 | enzyme activity | inhibitor | – | 1 µM | inhibition | 10%
CNCc1ccccc1-c1csc([C@H](C)Nc2nc(C)nc3cc(OC)c(OC)cc23)c1 | cell-free assay | – | competition with immobilised ligand | 1 µM | remaining binding | 90%
O=C(Nc1cnn(-c2csc(C(=O)NC3COC3)c2)c1)Nc1c(F)cccc1Cl | enzyme activity | inhibitor | – | 5 µM | remaining activity | 90.1%
CCCOc1ccc(OC)c(F)c1C(=O)c1ccc(C(=O)N[C@@H]2CNC[C@H]2NC(=O)c2ccc3[nH]ncc3c2)cc1 | enzyme activity | inhibitor | – | 10 µM | remaining activity | 79%
Cc1ccc(C(=O)NCc2ccsc2)cc1C#Cc1cn(C(C)C)c2ncnc(N)c12 | enzyme activity | inhibitor | – | 1 µM | activity vs control | 101%
O=c1nc(-c2ccccn2)sc2ccccc12 | binding | – | competition with immobilised ligand | 1 µM | remaining binding | 96%
C[C@@H]1CCN(C(=O)CC#N)C[C@@H]1N(C)c1ncnc2[nH]ccc12 | cell-free assay | – | – | 0.5 µM | remaining signal | 127%
Cc1nc(Cc2cccc(C(F)(F)F)c2)sc1-c1ccc(C(N)=O)nc1 | cell-free assay | – | competition with immobilised ligand | 1 µM | remaining binding | 93%
C#Cc1cccc(Nc2ncnc3cc(OCCOC)c(OCCOC)cc23)c1 | cell-free assay | – | – | 0.5 µM | remaining signal | 115%
CN([C@@H]1CCc2c(CC(=O)O)c3cc(S(C)(=O)=O)ccc3n2C1)S(=O)(=O)c1ccc(F)cc1 | cell-free assay | – | competition with immobilised ligand | 1 µM | remaining binding | 100%
CCCS(=O)(=O)Nc1ccc(F)c(C(=O)c2c[nH]c3ncc(-c4ccc(Cl)cc4)cc23)c1F | enzyme activity | inhibitor | – | 1 µM | inhibition | < 10%
Nc1ncnc2occ(-c3ccc(NC(=O)Nc4cc(C(F)(F)F)ccc4F)cc3)c12 | cell-free assay | – | – | 20 µM | remaining signal | 71%
O=C(Nc1cnn(-c2csc(C(=O)NC3COC3)c2)c1)Nc1ccccc1Cl | enzyme activity | inhibitor | – | 5 µM | remaining activity | 96.4%
CNC(=O)c1cc(Oc2ccc(NC(=O)Nc3ccc(Cl)c(C(F)(F)F)c3)cc2)ccn1 | cell-free assay | – | – | 0.3 µM | inhibition | 51%
CN(C)c1ncnc(-c2ccc3nc(Nc4cc(CN5CCN(C(=O)CC(F)(F)F)CC5)ccn4)[nH]c3c2)c1Cl | cell-free assay | – | competition with immobilised ligand | 1 µM | remaining binding | 100%
CC(C)(C)c1nc(-c2cccc(NS(=O)(=O)c3c(F)cccc3F)c2F)c(-c2ccnc(N)n2)s1 | enzyme activity | inhibitor | radiometric | 1 µM | remaining activity | 102%
CNC(=O)Nc1ccc2c(c1)CC[C@@]21OC(=O)N(CC(=O)N(Cc2ccc(F)cc2)[C@@H](C)C(F)(F)F)C1=O | cell-free assay | – | competition with immobilised ligand | 1 µM | remaining binding | 76%
Cc1cnc(NC2CCOCC2)nc1-n1cnc(C(=O)NC(CN)c2cc(F)cc(Cl)c2)c1 (centres unmarked) | enzyme activity | inhibitor | radiometric | 1 µM | remaining activity | 88%
